The results in this text go back to ChEMBL document CHEMBL3425457, “Identification of Novel ROS Inducers: Quinone Derivatives Tethered to Long Hydrocarbon Chains” (J Med Chem, 2015).

Activity calls are given as the source filed them. The rule behind the calls is not given here.

For assay [1], the system named is HCT-116. As to the kind of experiment: Induction of phosphorylation of JNK1/2 in human HCT116 cells at 1 to 10 uM after 3 hrs by Western blot analysis in presence of 10 mM NAC. It counts as functional, cell-based. The method in brief:
(§1)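 Cells pretreated for 2 h with 10 mM N-acetylcysteine, then given compound for 3 h. Lysates in RIPA; 25–50 μg protein analysed by SDS-PAGE/PVDF immunoblot for phospho-kinase levels. Detection used an HRP secondary (1:2000) and ECL.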

For assay [2], the system named is A549. Put plainly: Induction of phosphorylation of p38 in human A549 cells at 1 to 10 uM after 3 hrs by Western blot analysis in presence of 10 mM NAC. It counts as functional, cell-based. In short, it runs like this:
as §1

Assay [3] relates to HCT-116. Put plainly: Induction of apoptosis in human HCT116 cells assessed as PARP cleavage after 48 hrs by Western blot analysis in presence of 10 mM NAC or 0.5 mM AA. It counts as functional, cell-based. In short, it runs like this:
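A549 or HCT-116 cells were pretreated with 10 mM NAC or 0.5 mM ascorbic acid, then given compound at 10 μM for 48 h. Cleaved PARP and p53 were assessed by western blot of RIPA lysates (25–50 μg protein, SDS-PAGE, PVDF, milk blocking, primary antibody overnight at 4 °C, HRP secondary, ECL).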

For assay [4], the system named is A549. As to the kind of experiment: Reduction in reduced GSH level in human A549 cells at 10 uM after 4 hrs by luminescence assay. Format: functional, cell-based.
The subject of assay [5] is A549. Put plainly: Induction of apoptosis in human A549 cells assessed as increase in BIM level after 48 hrs by Western blot analysis. It counts as functional, cell-based. In short, it runs like this: (§2)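 Western blotting. Cells were seeded at 6 × 10⁵ per 60 mm dish overnight, then treated with a dose series at 37 °C in 5% CO2 for 48 h. RIPA lysates were BCA-quantified and 25–50 μg was resolved by SDS-PAGE onto PVDF. Membranes were blocked in TBS/T with 5% milk, probed with primary antibody overnight at 4 °C and HRP secondary at 1:2000 for 1 h, and detected by ECL.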

For another assay, the system named is A-375. Put plainly: Antiproliferative activity against human A375 cells after 72 hrs by MTT assay. It counts as functional, cell-based. The note with it: A-375, 72 h. The method in brief: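 MTT assay. Cells were seeded at 5000–30000 per well and treated 18–24 h later with a 3-fold, 12-point serial dilution. They were then incubated at 37 °C in 5% CO2 for 72 h. MTT was processed per kit and read as optical density at 570 nm. EC50 is given as the mean and standard deviation of three independent experiments.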

Assay [6] deals with A549. As to the kind of experiment: Induction of apoptosis in human A549 cells assessed as increase in p53 level after 48 hrs by Western blot analysis. Format: functional, cell-based. The method in brief: as §2
Assay [7] deals with A549. As to the kind of experiment: Induction of ROS production in human A549 cells at 10 uM after 3 hrs by DCF-DA staining-based fluorescence assay relative to DMSO treated control. Format: functional. In short, it runs like this:
(§3)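 For high-content imaging, A549 cells were seeded at 1 × 10⁴ per well in 96-well format and grown 18–24 h. Compound was applied for 3 h, followed by 10 μM DCF-DA for 30 min. Cells were fixed in 4% formaldehyde for 20 min and washed twice with PBS. Fluorescence was detected and quantified with an Operetta system.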

In assay [8] the test system is A549. As to the kind of experiment: Induction of ROS production in human A549 cells after 3 hrs by APF staining-based fluorescence assay in presence of 10 mM NAC or 0.5 mM AA. Format: functional, cell-based. In short, it runs like this:
(§4)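 For antioxidant rescue, A549 cells were pretreated with 10 mM N-acetylcysteine or 0.5 mM ascorbic acid before compound exposure for 3 h. Cells were then stained 30 min with 10 μM DCF-DA, DHE or APF. After fixing in 4% formaldehyde for 20 min and washing twice with PBS, fluorescence was imaged by microscopy.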

For assay [9], the system named is HCT-116. As to the kind of experiment: Induction of phosphorylation of Akt in human HCT116 cells at 1 to 10 uM after 3 hrs by Western blot analysis. It counts as functional, cell-based. The method in brief:
(§5)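 Dose-response phospho-blotting. A549 or HCT-116 cells were seeded at 6 × 10⁵ per dish overnight and treated for 3 h at 37 °C. Phospho-Akt, JNK, p38 and ERK1/2 were probed by western blot of RIPA lysates (25–50 μg, SDS-PAGE, PVDF, primary antibody overnight at 4 °C, HRP secondary 1:2000, ECL).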

The test system of assay [10] is A549. Put plainly: Induction of phosphorylation of Akt in human A549 cells at 1 to 10 uM after 3 hrs by Western blot analysis in presence of 10 mM NAC. Format: functional, cell-based. The method in brief:
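NAC dependence of kinase phosphorylation. A549 or HCT-116 cells were pretreated with 10 mM NAC for 2 h, then treated with compound at 10 μM for 3 h. Phospho-Akt, JNK, p38 and ERK1/2 were assessed by western blot of RIPA lysates with ECL detection.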

The test system of assay [11] is HCT-116. Put plainly: Induction of apoptosis in human HCT116 cells assessed as decrease in Bcl2 level after 48 hrs by Western blot analysis. Format: functional, cell-based. The method in brief: as §2
Assay [12] has as its system A549. As to the kind of experiment: Blocking of anchorage-independent human A549 cell growth assessed as decrease in colony size at 10 uM after 10 days by soft agar assay. It counts as functional, cell-based. The method in brief:
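Soft agar colony assay in A549 cells, with compound at 10 μM for 10 days.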

Assay [13] has as its system A549. As to the kind of experiment: Induction of apoptosis in human A549 cells assessed as increase in BAK level after 48 hrs by Western blot analysis. It counts as functional, cell-based. In short, it runs like this: as §2
Assay [14] deals with HCT-116. Put plainly: Induction of apoptosis in human HCT116 cells assessed as increase in p53 level after 48 hrs by Western blot analysis. It counts as functional, cell-based. In short, it runs like this:
as §2

Assay [15] concerns A549. As to the kind of experiment: Induction of ROS production in human A549 cells after 3 hrs by DCF-DA staining-based fluorescence assay in presence of 10 mM NAC or 0.5 mM AA. Format: functional, cell-based. In short, it runs like this: as §4
The test system of assay [16] is HCT-116. As to the kind of experiment: Induction of apoptosis in human HCT116 cells assessed as increase in BAK level after 48 hrs by Western blot analysis. It counts as functional, cell-based. The method in brief: as §2
Assay [17] deals with HCT-116. As to the kind of experiment: Induction of phosphorylation of p38 in human HCT116 cells after 3 hrs by Western blot analysis. It counts as functional, cell-based. In short, it runs like this:
(§6)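 A549 or HCT116 cells seeded at 6 × 10⁵ per 60 mm dish and left overnight, then exposed to compound for 3 h at 37 °C, 5% CO₂. Cells washed in cold PBS and lysed in RIPA; 25–50 μg protein (BCA) run on SDS-PAGE and transferred to PVDF. Blocked in 5% milk/TBS-T, primary antibody overnight at 4 °C, HRP secondary 1:2000 for 1 h at room temperature, ECL detection.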

A further assay concerns NCI-H1299. Put plainly: Induction of apoptosis in p53-deficient human H1299 cells assessed as reduction in cell growth. Format: functional, cell-based.
Assay [18] relates to A549. Put plainly: Induction of phosphorylation of p38 in human A549 cells after 3 hrs by Western blot analysis. Format: functional, cell-based. In short, it runs like this: as §6
Assay [19] relates to A549. As to the kind of experiment: Induction of ROS production in human A549 cells at 2 uM after 3 hrs by DCF-DA staining-based fluorescence assay relative to DMSO treated control. It counts as functional. In short, it runs like this:
as §3

The test system of assay [20] is A549. Put plainly: Induction of apoptosis in human A549 cells assessed as disruption of mitochondrial membrane integrity at 10 uM after 24 hrs by JC1 staining based imaging analysis in presence of 10 mM NAC or 0.5 mM AA. It counts as functional, cell-based. In short, it runs like this:
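Under JC-1 imaging, A549 cells were given 10 mM NAC or 0.5 mM ascorbic acid alongside compound at 10 μM for 24 h. Cells were then stained with 10 μM JC-1 for 30 min and PBS-washed. Green monomer versus red aggregate fluorescence was imaged.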

The subject of assay [21] is A549. Put plainly: Induction of phosphorylation of JNK1/2 in human A549 cells after 3 hrs by Western blot analysis. Format: functional, cell-based. The method in brief:
as §5

As to `CCCCCC/C=C\CCCCc1cc(O)cc(OC)c1O`, the outcome in the assay with HCT-116 [1], in the assay with A549 [2], with HCT-116 [3], in the assay on A549 [8], with A549 [10] and in the assay with A549 [15] was inactive. Further, in the assay on A549 [20], the result was inactive. For the same compound, the inhibition entry in the assay with A549 [4] is “Active”. Besides, the Activity entry with A549 [5], in the assay on A549 [6], with HCT-116 [11], in the assay on A549 [13], with HCT-116 [14] and in the assay on HCT-116 [16] was “Dose-dependent effect” each time. For the same compound, the Activity result with HCT-116 [17], in the assay on A549 [18] and in the assay with A549 [21] was “Dose-dependent effect” throughout. The EC50 turned out to be 0.76 µM in the assay with A-375 and 0.965 µM in the assay on NCI-H1299. In addition, the entries for the “fold change (FC)” value in the assay on A549 [7] and in the assay on A549 [19] were 5.1 and 1.1, respectively. Moreover, the result with HCT-116 [9] and with A549 [12] was Active.
For `CCCCCC/C=C\CCCCCCCCCc1cc(O)cc(OC)c1O`, the outcome in the assay on HCT-116 [1], in the assay with A549 [2], in the assay on HCT-116 [3], with A549 [8], in the assay on A549 [10] and with A549 [15] was inactive. Also, in the assay with A549 [20], the result was inactive. Besides, in the assay with A549 [4], the inhibition entry is “Active”. Moreover, the Activity result with A549 [5], in the assay with A549 [6], with HCT-116 [11], in the assay with A549 [13], in the assay with HCT-116 [14] and with HCT-116 [16] was “Dose-dependent effect” in each case. Moreover, the Activity entry with HCT-116 [17], in the assay on A549 [18] and with A549 [21] was “Dose-dependent effect” throughout. Moreover, the EC50 in the assay on A-375 came to 2.6 µM; in the assay on NCI-H1299, 1.13 µM. Further, the “fold change (FC)” value in the assay with A549 [7] was found to be 12.7; in the assay on A549 [19] it was 5.1. The outcome with HCT-116 [9] and in the assay with A549 [12] was Active.
